Measured values taken from ChEMBL document CHEMBL1132112, “Novel modifications in the alkenyldiarylmethane (ADAM) series of non-nucleoside reverse transcriptase inhibitors” (J Med Chem, 1999).

Key:
[1] = test system: CEM-SS; experiment: 50% inhibitory concentration for cytopathicity of HIV-1 RF in CEM-SS cells; NA=Not active (EC50 uM); assay type: functional, cell-based, Homo sapiens
In short: (§1)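 CEM-SS cells infected with HIV-1 RF; drug-induced protection from viral cytopathic effect read by XTT, as percent of uninfected drug-free control. EC50 is the concentration giving 50% protection. Triplicate wells on each plate, two sister plates; the plate EC50s (each a triplicate average) were averaged. XTT results were confirmed by supernatant RT and p24 levels. NA means no inhibition up to the concentration cytotoxic to uninfected cells.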

[2] = test system: CCRF-CEM; experiment: Concentration inhibiting 50% of mock-infected CEM cells.; assay type: functional; conditions: Homo sapiens
In short: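 Uninfected (mock-infected) CEM-SS cultures exposed to drug. Viability by XTT, expressed as percent of drug-free control. CC50 is the concentration causing 50% cell death. Triplicates on each plate, two sister plates averaged.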

[3] = biological target: T1, Human immunodeficiency virus type 1 reverse transcriptase (Human immunodeficiency virus 1, UniProt Q72547); experiment: Inhibition of HIV-1 Reverse transcriptase using poly-(rc)-oligo(dg) as the template primer.
In short: (§2)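 Purified p66/51 HIV-1 reverse transcriptase. Inhibition read as incorporation of [32P]-TTP into poly(rA)·oligo(dT) or of [32P]GTP into poly(rC)·oligo(dG) homopolymer template-primer.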

[4] = biological target: T1, Human immunodeficiency virus type 1 reverse transcriptase; experiment: Inhibition of HIV-1 Reverse transcriptase using poly-(ra)-oligo(dt) as the template primer.; in short: as §2
[5] = test system: CEM-SS; experiment: Inhibition of cytopathic effect of HIV-1 RT containing the specified mutation K103N in CEM-SS cells.; assay type: functional, cell-based, Homo sapiens
[6] = test system: CEM-SS; experiment: Inhibition of cytopathic effect of HIV-1 RT containing the specified mutation L100I in CEM-SS cells.; assay type: functional, cell-based, Homo sapiens
[7] = test system: CEM-SS; experiment: Inhibition of cytopathic effect of HIV-1 RT containing the specified mutation Y181C in CEM-SS cells.; assay type: functional, cell-based, Homo sapiens
[8] = test system: CEM-SS; experiment: Inhibition of cytopathic effect of HIV-1 RT containing the specified mutation Y181C resistant to AZT in CEM-SS cells.; assay type: functional, cell-based, Homo sapiens
[9] = test system: Human immunodeficiency virus 1; experiment: Inhibition of cytopathic effect of HIV-1 strain wild type enzyme NL4-3 in CEM-SS cells.; assay type: functional, organism-based; conditions: Human immunodeficiency virus 1, CEM-SS
[10] = test system: CEM-SS; experiment: 50% inhibitory concentration for cytopathicity of HIV-1 RF in CEM-SS cells.; assay type: functional, cell-based; conditions: Homo sapiens; in short: as §1
[11] = Therapeutic index was determined for the compound as CC50/EC50; conditions: read-out: TI
In short: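 Ratio of CC50 (XTT viability, uninfected CEM-SS) to EC50 (XTT protection from HIV-1 RF cytopathicity in CEM-SS). Both values come from triplicates on each plate, two sister plates averaged. NA means no antiviral inhibition up to the cytotoxic concentration.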

[12] = test system: CEM-SS; experiment: Inhibition of cytopathic effect of HIV-1 RT containing the specified mutation 4X resistant to AZT in CEM-SS cells.; assay type: functional, cell-based; conditions: Homo sapiens
[13] = test system: CEM-SS; experiment: Fold resistance of HIV-1 RT containing the specified mutation V106A in CEM-SS cells; assay type: functional, Homo sapiens
In short: (§3)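 Fold resistance of mutant HIV-1 viruses whose RT carries the listed mutation(s), measured against a virus containing wild-type NL4-3 RT. Anti-HIV readout by CEM-SS cytopathic-effect protection.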

[14] = test system: CEM-SS; experiment: Fold resistance of HIV-1 RT containing the specified mutation V108I in CEM-SS cells; assay type: functional, Homo sapiens; in short: as §3
[15] = test system: CEM-SS; experiment: Fold resistance of HIV-1 RT containing the specified mutation 4X resistant to AZT in CEM-SS cells; NC=No significant change in sensitivity; assay type: functional, cell-based; conditions: Homo sapiens; in short: as §3
[16] = test system: CEM-SS; experiment: Fold resistance of HIV-1 RT containing the specified mutation K101E in CEM-SS cells; NC=No significant change in sensitivity; assay type: functional, cell-based; conditions: Homo sapiens; in short: as §3
[17] = test system: CEM-SS; experiment: Fold resistance of HIV-1 RT containing the specified mutation K103N in CEM-SS cells; assay type: functional, Homo sapiens; in short: as §3
[18] = test system: CEM-SS; experiment: Fold resistance of HIV-1 RT containing the specified mutation L100I in CEM-SS cells; assay type: functional, Homo sapiens; in short: as §3
[19] = test system: CEM-SS; experiment: Fold resistance of HIV-1 RT containing the specified mutation L100I resistant to AZT in CEM-SS cells; assay type: functional, Homo sapiens; in short: as §3
[20] = test system: CEM-SS; experiment: Inhibition of cytopathic effect of HIV-1 RT containing the specified mutation A98G in CEM-SS cells.; assay type: functional, cell-based, Homo sapiens
[21] = test system: CEM-SS; experiment: Inhibition of cytopathic effect of HIV-1 RT containing the specified mutation K101E in CEM-SS cells.; assay type: functional, cell-based, Homo sapiens
[22] = test system: CEM-SS; experiment: Inhibition of cytopathic effect of HIV-1 RT containing the specified mutation L100I resistant to AZT in CEM-SS cells.; assay type: functional, cell-based, Homo sapiens
[23] = test system: CEM-SS; experiment: Inhibition of cytopathic effect of HIV-1 RT containing the specified mutation L74V in CEM-SS cells.; assay type: functional, cell-based, Homo sapiens
[24] = test system: CEM-SS; experiment: Inhibition of cytopathic effect of HIV-1 RT containing the specified mutation V106A in CEM-SS cells.; assay type: functional, cell-based, Homo sapiens
[25] = test system: CEM-SS; experiment: Inhibition of cytopathic effect of HIV-1 RT containing the specified mutation V108I in CEM-SS cells.; assay type: functional, cell-based, Homo sapiens
[26] = test system: CEM-SS; experiment: Inhibition of cytopathic effect of HIV-1 RT containing the specified mutation V179D in CEM-SS cells.; assay type: functional, cell-based, Homo sapiens
[27] = test system: CEM-SS; experiment: Inhibition of cytopathic effect of HIV-1 RT containing the specified mutation Y188C in CEM-SS cells.; assay type: functional, cell-based, Homo sapiens
[28] = test system: CEM-SS; experiment: Fold resistance of HIV-1 RT containing the specified mutation V179D in CEM-SS cells; assay type: functional, Homo sapiens; in short: as §3
[29] = test system: CEM-SS; experiment: Fold resistance of HIV-1 RT containing the specified mutation Y181C in CEM-SS cells; assay type: functional, Homo sapiens; in short: as §3
[30] = test system: CEM-SS; experiment: Fold resistance of HIV-1 RT containing the specified mutation Y181C resistant to AZT in CEM-SS cells; assay type: functional, Homo sapiens; in short: as §3
[31] = test system: CEM-SS; experiment: Fold resistance of HIV-1 RT containing the specified mutation Y188C in CEM-SS cells; assay type: functional, Homo sapiens; in short: as §3
[32] = test system: CEM-SS; experiment: Fold resistance of HIV-1 RT containing the specified mutation L74V in CEM-SS cells; S=Enhanced sensitivity; assay type: functional, cell-based; conditions: Homo sapiens; in short: as §3
[33] = test system: CEM-SS; experiment: Fold resistance of HIV-1 RT containing the specified mutation A98G in CEM-SS cells; assay type: functional, Homo sapiens; in short: as §3
[34] = test system: CEM-SS; experiment: 50% inhibitory concentration for cytopathicity of HIV-1 RF in CEM-SS cells; NA=Not active; assay type: functional, cell-based, Homo sapiens; in short: as §1

CCNC(=O)OCCCCC=C(c1cc(Cl)c(OC)c(C(=O)OC)c1)c1cc(Cl)c(OC)c(C(=O)OC)c1
EC50 [1]: Not Active
CC50 [2]: 8.4 µM
IC50 [3]: 3.2 µM
IC50 ([4]; read-out: IC50): 1.2 µM

CCC1(CCCC=C(c2cc(Cl)c(OC)c(CO)c2)c2cc(Cl)c(OC)c(CO)c2)OCCO1
EC50 [1]: Not Active
CC50 [2]: 16.9 µM
IC50 [3]: 3.2 µM
IC50 ([4]; read-out: IC50): 31.6 µM

COC(=O)CCCC=C(c1cc(Cl)c(OC)c(C(=O)OC)c1)c1cc(Cl)c(OC)c(C(=O)OC)c1
EC50 [5]: > 50 µM
EC50 [6]: > 0.16 µM
EC50 [7]: > 50 µM
EC50 [8]: > 50 µM
CC50 [2]: 31.6 µM
EC50 [9]: 1.78 µM

CCC(=O)CCCC=C(c1cc(Cl)c(OC)c(CO)c1)c1cc(Cl)c(OC)c(CO)c1
EC50 [1]: Not Active
CC50 [2]: 14.2 µM

COC(=O)c1cc(C(=CCC2OCCO2)c2cc(Cl)c(OC)c(C(=O)OC)c2)cc(Cl)c1OC
EC50 [10]: 6.5 µM
CC50 [2]: 26 µM
IC50 [3]: 3.2 µM
selectivity ratio [11]: 4
IC50 ([4]; read-out: IC50): 20.5 µM

COC(=O)CCC=C(c1cc(Cl)c(OC)c(C(=O)OC)c1)c1cc(Cl)c(OC)c(C(=O)OC)c1
EC50 [10]: 4.8 µM
CC50 [2]: 29.4 µM
IC50 [3]: 7.2 µM
selectivity ratio [11]: 6.1
IC50 ([4]; read-out: IC50): > 100 µM

COC(=O)CC=C(c1cc(Cl)c(OC)c(C(=O)OC)c1)c1cc(Cl)c(OC)c(C(=O)OC)c1
EC50 [1]: Not Active
CC50 [2]: 13.3 µM
IC50 [3]: 2.2 µM
IC50 ([4]; read-out: IC50): > 100 µM

COC(=O)CCCC=C(c1cc(Br)c(OC)c(C(=O)OC)c1)c1cc(Br)c(OC)c(C(=O)OC)c1
EC50 [12]: 0.07 µM
Fold resistance [13]: 158.5
Fold resistance [14]: 10
EC50 [10]: 0.0013 µM
Fold resistance [15]: No significant changed
Fold resistance [16]: No significant changed
Fold resistance [17]: 7
Fold resistance [18]: 4.3
Fold resistance [19]: 5.5
EC50 [20]: 0.22 µM
EC50 [21]: 0.07 µM
EC50 [5]: 0.42 µM
EC50 [6]: 0.26 µM
EC50 [22]: 0.33 µM
EC50 [23]: 0.019 µM
EC50 [24]: 9.51 µM
EC50 [25]: 0.67 µM
EC50 [26]: 40.2 µM
EC50 [7]: 6.13 µM
EC50 [8]: 3.5 µM
EC50 [27]: 1.73 µM
Fold resistance [28]: 670
Fold resistance [29]: 102
Fold resistance [30]: 58.3
Fold resistance [31]: 28.8
CC50 [2]: 13 µM
EC50 [9]: 0.06 µM
IC50 [3]: 0.3 µM
selectivity ratio [11]: 10000
IC50 ([4]; read-out: IC50): 1 µM
Fold resistance [32]: Enhanced sensitivity
Fold resistance [33]: 3.7

COC(=O)CCCCC=C(c1cc(Cl)c(OC)c(C(=O)OC)c1)c1cc(Cl)c(OC)c(C(=O)OC)c1
EC50 [10]: 1.5 µM
CC50 [2]: 152 µM
IC50 [3]: 0.47 µM
selectivity ratio [11]: 101
IC50 ([4]; read-out: IC50): 3.35 µM

CCC1(CCC/C=C(\c2cc(Cl)c(OC)c(C=O)c2)c2cc(Cl)c(OC)c(CO)c2)OCCO1
EC50 [34]: Not Active
CC50 [2]: 5.8 µM
IC50 [3]: 31.6 µM
IC50 [4]: No inhibition
